Screening results deposited in PubChem by several laboratories.
GPR7 antag = GPR7 receptor antagonists, primary screen, cell-based, fluorescence, single concentration | inhibition, % at 4.4 µM | 1.1% of 290,000 active | GPR7-expressing cells, fluorescence antagonist assay | Neuropeptides B/W receptor type 1 (Homo sapiens), P48145 | AID 1861, 2009; in the data active = inhibition above about 16%, passing the limit was not always enough;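 note: cells stimulated with the agonist NPW; 0% = agonist with vehicle and 100% = vehicle without agonist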
Target sequence (P48145 whole entry, looked up): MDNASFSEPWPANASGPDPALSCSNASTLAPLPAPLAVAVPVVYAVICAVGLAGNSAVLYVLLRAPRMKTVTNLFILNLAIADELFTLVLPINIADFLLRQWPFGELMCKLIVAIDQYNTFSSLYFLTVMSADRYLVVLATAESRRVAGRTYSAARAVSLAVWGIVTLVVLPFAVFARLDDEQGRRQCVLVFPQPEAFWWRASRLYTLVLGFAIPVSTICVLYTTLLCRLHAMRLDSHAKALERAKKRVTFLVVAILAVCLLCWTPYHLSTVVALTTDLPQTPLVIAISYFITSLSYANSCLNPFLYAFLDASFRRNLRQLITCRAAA
OX1R antag-1 = OX1R (HCRTR1) antagonists, primary screen, fluorescence, CHO/OX1R cells, Fluo-8 calcium, orexin A; Orexin/Hypocretin receptor type 1 (Homo sapiens), O43613; Fluo-8 calcium fluorescence; inhibition, % at 5 µM; 0.43% of 330,000 active; AID 434989, 2010;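 active = inhibition above its plate's threshold, mean inhibition of all tested compounds on the plate plus 3 SD, cut at about 37% in these data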;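 note: 0% = orexin A challenge wells and 100% = SB-334867-A antagonist wells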
MPTP inh = mitochondrial permeability transition pore inhibitors, primary screen, biochemical, isolated mouse mitochondria, absorbance; Ca2+ swelling absorbance, 30 min; inhibition, % at 10 µM; 1.4% of 360,000 active;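 active = inhibition of 50% or more, scaled per plate between neutral and stimulator controls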;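 note: 0% = DMSO wells given calcium and 100% = 1 mM EGTA wells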
CHO parental Ca = ATP-evoked calcium signal inhibitors, parental CHO, primary screen, counter-screen for OX1R antagonist project, cell-based, fluorescence, Fluo-8 calcium dye; parental CHO-K1, ATP-induced calcium, Fluo-8 fluorescence; inhibition, % at 5.6 µM; 0.63% of 330,000 active; AID 463079, 2010;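 active = inhibition above that plate's mean sample inhibition plus 3 SD, cut at about 26% in these data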;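 note: 0% = ATP-challenged DMSO wells and 100% = DMSO wells without ATP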
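Assay system: parental CHO cells; Read-out basis: percent inhibition of ATP-evoked calcium rise, normalized to controls; Benchmarks: ATP and no-ATP DMSO wells; Compound dosing: single nominal dose of 5.6 µM per compound; Signal: Fluo-8 calcium dye fluorescence; Also added: ATP as calcium-mobilizing challenge; Repeats: singlicate.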
OX1R antag-2 = antagonists of human orexin 1 receptor (OX1R). Orexin/Hypocretin receptor type 1 (Homo sapiens), O43613. OX1R-expressing cells, FRET antagonist read-out. inhibition, % at 6.6 µM. 1.8% of 330,000 active; in the data active = inhibition mostly above about 38%, no sharp cut-off; inactive = mostly below about 40%;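 note: 0% = agonist challenge alone and 100% = reference antagonist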
Rh123 counter = fluorescence retest of MPTP screen hits in isolated mitochondria, single concentration; shares compounds with MPTP inh; membrane potential, Rhodamine 123 fluorescence; inhibition, % at 10 µM; 78% of 5,000 active; AID 624504, 2012; in the data active = inhibition above about 22%;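 note: 0% = DMSO vehicle and 100% = positive control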
MPTP abs DR = mitochondrial permeability transition pore inhibitors, dose response, biochemical, absorbance, uHTS hits. shares compounds with MPTP inh. isolated mitochondria swelling. IC50, µM. 58% of 780 active. AID 651561, 2012; in the data active = IC50 below about 20 µM
MPTP cs DR = fluorescent counter-screen in isolated mitochondria, dose response, counter-screen for MPTP inhibitor project, biochemical, fluorescence, uHTS hits; shares compounds with MPTP inh; isolated mitochondria counterscreen, fluorescence read-out; IC50, µM; 49% of 780 active; AID 651564, 2012; in the data active = IC50 below about 80 µM
Active calls of the source: *; i = inactive; · = no result shown. This is a sample that favours compounds with a hit; in the whole collection about 3.8% have one here.

SMILES	GPR7 antag	OX1R antag-1	MPTP inh	CHO parental Ca	OX1R antag-2	Rh123 counter	others
Cc1sc2ncnc(NCCc3ccc(S(N)(=O)=O)cc3)c2c1C	19	20	86*	53*	37	106*
Cc1c(O)nc2ccccn2c1=O	-4	6	2	-1	3	·
Fc1ccc([C@@H]2CCNC[C@H]2COc2ccc3c(c2)OCO3)cc1	32*	14	98*	-5	9	-11
Cc1ccc(NC(=S)Nc2ccc(C(C)C)cc2)cc1S(=O)(=O)N1CCCCCC1	-7	-22	103*	26	27	78*
N#Cc1cc(NC2CCCC2)c([N+](=O)[O-])cc1C#N	-14	-23	1	-11	45	·
O=c1c2c(C(F)(F)F)cc(C(F)(F)F)nc2[nH]n1-c1ccccc1	-11	5	90*	-15	31	68*
O=C(NCc1ccccc1)c1ccc2c(=O)[nH]c3c(C(=O)NCC4CCCO4)sc(=S)n3c2c1 (configuration not stated)	-15	-9	1	-10	21	·
CCOC(=O)CNNC(=O)Nc1ccc(Cl)c(Cl)c1	7	6	69*	-5	9	65*
CCOC(=O)c1ccc(S(=O)(=O)N2CCC(N3CCCCCC3)CC2)cc1	·	·	-1	·	·	·
CCOC(=O)c1sc2nc(C)nc(NC3CCC(O)CC3)c2c1C (configuration not stated)	-12	-16	-2	-4	12	·
CCN(CC)S(=O)(=O)c1ccc(O)c(C(=O)OCC(=O)NC23CC4CC(CC(C4)C2)C3)c1	·	4	83*	-7	12	81*
Cc1cccc2c1-c1sc(C(=O)Nc3cccc([N+](=O)[O-])c3C)cc1CO2	-17	-7	75*	7	27	68*
Fc1ccc2[nH]c3c(N4CCc5ccccc5C4)ncnc3c2c1	11	11	89*	65*	56*	83*
O=C(CSc1ccc(-c2cccs2)nn1)NCCc1ccccc1	-5	-21	0	-10	30	·
O=C1CCN(c2ccc([N+](=O)[O-])cc2F)CC1	-9	-12	1	0	22	·
O=C(NCc1cccnc1)[C@@H]1CC=C[C@@H]2CCN(Cc3ccccc3)C(=O)[C@@H]21	·	9	-1	-13	44	·
CN(C)CCNC(=O)Nc1ccc(Cl)c(Cl)c1	10	5	71*	-4	6	94*
CCOC(=O)c1sc(-c2ccccc2)cc1NC(=O)Nc1ccc([N+](=O)[O-])cc1	-3	5	87*	0	-3	-5	MPTP abs DR=i;MPTP cs DR=<2.5*
CCc1ccc(C(=O)/C=C/c2cnn(C)c2C)s1	0	-7	2	-16	24	·
CCOC(=O)c1sc(NC(=O)CSc2n[nH]c(-c3ccncc3)n2)c(C#N)c1C	6	20	77*	10	73	80*
O=C(O)CNC(=S)NCc1ccccc1	-17	-11	0	10	8	·
CCn1nc(C)c(CNC(=O)CC2C(=O)NCCN2CC(C)(C)C)c1C (configuration not stated)	-8	-19	0	-10	0	·
N#Cc1ccccc1Sc1ccccc1C(=O)Nc1ccc(Br)cc1	-2	0	14	17	28	·
Cc1oc(-c2cc(Cl)cc(Cl)c2)cc1C(=O)NCCc1ccccc1	-15	-14	93*	-17	10	78*
COc1ccc(/C=C/C(=O)Nc2ccccc2C(=O)NCC(c2ccc(OC)cc2)N(C)C)cc1 (configuration not stated)	-4	-32	76*	-45	3	-5	MPTP abs DR=12*;MPTP cs DR=>80
Cc1cc(C(=O)CSc2nnc(-c3cccs3)o2)c(C)n1-c1ccccc1	3	-6	52*	-18	19	45*
